Experimental data: ChEMBL document CHEMBL4619810, “Fluorescent H2 Receptor Squaramide-Type Antagonists: Synthesis, Characterization, and Applications” (ACS Med Chem Lett, 2020)
Activity calls are given as the source filed them. No cut-off for these calls is given here.

Tests used:
[1] = target: T1, Histamine H2 receptor (Homo sapiens, UniProt P25021); test: Displacement of [3H]UR-DE257 from Gsalphas-coupled human H2R expressed in baculovirus infected Sf9 cells incubated for 60 mins by scintillation counting method
T1 sequence (P25021 whole entry): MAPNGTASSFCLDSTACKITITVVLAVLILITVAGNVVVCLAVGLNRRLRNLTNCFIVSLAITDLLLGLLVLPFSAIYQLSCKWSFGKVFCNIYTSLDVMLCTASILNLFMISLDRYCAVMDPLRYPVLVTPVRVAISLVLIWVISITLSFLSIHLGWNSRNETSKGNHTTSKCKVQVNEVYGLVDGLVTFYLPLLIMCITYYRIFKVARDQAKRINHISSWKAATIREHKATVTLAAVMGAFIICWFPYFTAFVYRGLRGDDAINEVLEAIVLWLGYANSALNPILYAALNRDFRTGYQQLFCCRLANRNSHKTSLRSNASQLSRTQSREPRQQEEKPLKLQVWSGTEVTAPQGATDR

[2] = target: T1, Histamine H2 receptor; test: Agonist activity at human H2R expressed in human HEK293T cells assessed as effect on beta-arrestin2 recruitment incubated for 60 mins by brightglo-reagent based assay; format: cell-based; settings: HEK-293T
[3] = target: Histamine H2 receptor (Rattus norvegicus, UniProt P25102); test: Displacement of [125I]-aminopotentidine from rat H2R expressed in human COS7 cells incubated for 90 mins gamma counting method; format: cell-based, COS-7
Sequence of Histamine H2 receptor (Rattus norvegicus, UniProt P25102) (P25102 whole entry): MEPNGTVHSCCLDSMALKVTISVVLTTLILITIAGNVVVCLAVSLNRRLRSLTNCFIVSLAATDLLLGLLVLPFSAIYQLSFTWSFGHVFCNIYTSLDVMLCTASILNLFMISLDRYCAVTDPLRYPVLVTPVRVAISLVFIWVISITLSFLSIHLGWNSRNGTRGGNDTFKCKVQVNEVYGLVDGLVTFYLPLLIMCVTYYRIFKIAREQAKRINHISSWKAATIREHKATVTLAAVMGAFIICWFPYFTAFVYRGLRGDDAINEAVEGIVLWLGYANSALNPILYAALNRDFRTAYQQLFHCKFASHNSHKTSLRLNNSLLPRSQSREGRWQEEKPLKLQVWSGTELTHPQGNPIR

[4] = system: HEK-293T; test: Cytotoxicity against human HEK293T cells assessed as reduction in cell viability at 3000 nM incubated for 60 mins by H33342 staining based imaging analysis; settings: 1 h, 3 µM
[5] = target: T1, Histamine H2 receptor; test: Binding affinity to human H2R expressed in human HEK293T cells incubated for 90 mins by flowcytometry; format: cell-based, HEK-293T
Summary of the method: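 Flow cytometric saturation binding of fluorescent ligands on suspended HEK293T-hH2R-qs5 cells, 90 min incubation; pKd reported as mean ± SEM from three independent experiments, each in duplicate.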

[6] = system: HEK-293T; test: Cytotoxicity against human HEK293T cells assessed as reduction in cell viability at 3000 nM incubated for 90 mins by flow cytometry analysis; format: cell-based; settings: 1.5 h, 3 µM
[7] = target: T1, Histamine H2 receptor; test: Binding affinity to human H2R expressed in human HEK293T cells incubated for 60 mins by automated cell imaging analysis; format: cell-based, HEK-293T
[8] = system: HEK-293T; test: Cytotoxicity against human HEK293T cells assessed as reduction in cell viability at 500 nM incubated for 60 mins by H33342 staining based imaging analysis; settings: 1 h, 0.5 µM
[9] = system: HEK-293T; test: Cytotoxicity against human HEK293T cells assessed as reduction in cell viability at 3500 nM incubated for 90 mins by flow cytometry analysis; format: cell-based; settings: 1.5 h, 3.5 µM
[10] = system: HEK-293T; test: Cytotoxicity against human HEK293T cells assessed as reduction in cell viability at 500 nM incubated for 90 mins by flow cytometry analysis; format: cell-based; settings: 1.5 h, 0.5 µM
[11] = target: T1, Histamine H2 receptor; test: Binding affinity to human H2R expressed in human HEK293T cells incubated for 60 mins by imaging flow cytometry analysis; format: cell-based, HEK-293T; settings: for Ka: HEK-293T
[12] = target: T1, Histamine H2 receptor; test: Binding affinity to H2R in human HEK293T cell membrane assessed as drug localization at 75 nM incubated for 60 mins followed by compound washoff by confocal microscopy analysis; format: cell-based; settings: HEK-293T
Summary of the method: (§1)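 Adherent HEK293T-hH2R-qs5 cells incubated with fluorescent ligand 60 min at rt, then washed; Hoechst 33342 nuclear counterstain; famotidine (300-fold excess) defines nonspecific binding; membrane localization imaged by automated cell imaging.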

[13] = target: T1, Histamine H2 receptor; settings: Sf9
[14] = system: HEK-293T; test: Cytotoxicity against human HEK293T cells assessed as reduction in cell viability at 100 nM incubated for 90 mins by flow cytometry analysis; format: cell-based; settings: 1.5 h, 0.1 µM
[15] = target: T1, Histamine H2 receptor; test: Binding affinity to H2R in human HEK293T cell membrane assessed as drug localization at 100 nM incubated for 20 mins by confocal microscopy analysis; format: cell-based; settings: HEK-293T
Summary of the method: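 Live HEK293T-hH2R-qs5 cells exposed to fluorescent ligand at 100 nM, 20 min, room temperature; receptor binding at the cell membrane visualized by confocal laser scanning microscopy (63x/1.40 oil immersion objective).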

[16] = target: T1, Histamine H2 receptor; test: Binding affinity to H2R in human HEK293T cell membrane assessed as drug localization at 100 nM in presence of famotidine incubated for 20 mins by confocal microscopy analysis; format: cell-based; settings: HEK-293T
Summary of the method: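 HEK293T-hH2R-qs5 cells incubated with fluorescent ligand (100 nM) for 20 min at rt in the presence of famotidine (300-fold excess) to define nonspecific binding; membrane localization imaged by confocal laser scanning microscopy, 63x/1.40 oil objective.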

[17] = system: HEK-293T; test: Cytotoxicity against human HEK293T cells assessed as reduction in cell viability at 150 nM incubated for 60 mins by H33342 staining based imaging analysis; settings: 1 h, 0.15 µM
[18] = target: T1, Histamine H2 receptor; test: Binding affinity to H2R (unknown origin)
[19] = target: T1, Histamine H2 receptor; test: Binding affinity to H2R in human HEK293T cell membrane assessed as drug localization at 250 nM incubated for 60 mins followed by compound washoff by confocal microscopy analysis; format: cell-based; settings: HEK-293T; summary of the method: as §1
[20] = system: HEK-293T; test: Cytotoxicity against human HEK293T cells assessed as reduction in cell viability at 1000 nM incubated for 60 mins by H33342 staining based imaging analysis; settings: 1 h, 1 µM
[21] = target: T1, Histamine H2 receptor; test: Binding affinity to H2R in human HEK293T cell membrane assessed as drug localization at 500 nM incubated for 60 mins followed by compound washoff by confocal microscopy analysis; format: cell-based; settings: HEK-293T; summary of the method: as §1
[22] = target: T1, Histamine H2 receptor; test: Binding affinity to human H2R expressing Sf9 cells incubated for 60 mins by microbeta scintillation counter method

Structure (SMILES)	Ki [1]	Activity [2]	Kd [5]	Kd [7]	pKb [13]	Activity [10]	further results
CC1(C)C(/C=C/C=C/C=C2\N(CCCCCC(=O)NCCCCNc3c(NCCCOc4cccc(CN5CCCCC5)c4)c(=O)c3=O)c3cc(S(=O)(=O)O)ccc3C2(C)C)=[N+](CCCCS(=O)(=O)[O-])c2ccccc21	2040 nM	inactive					
CNc1ccccc1C(=O)NCCN/C(=N\C#N)NCCCOc1cccc(CN2CCCCC2)c1							Ki [3]: < 100 nM
N#CN=C(NCCCCCCCCNc1ccc([N+](=O)[O-])c2n[o+][n-]c12)NCCCOc1cccc(CN2CCCCC2)c1							Ki [3]: < 100 nM
CC1(C)C(/C=C/C=C/C=C2\N(CCCCCC(=O)NCCCCNc3c(NCCCOc4cccc(CN5CCCCC5)c4)c(=O)c3=O)c3ccccc3C2(C)C)=[N+](CCCCS(=O)(=O)[O-])c2ccccc21.O=C(O)C(F)(F)F.O=C(O)C(F)(F)F	324 nM		562 nM	170 nM			Activity [4]: Non-Toxic; Activity [6]: Non-Toxic
C[N+]1=C(/C=C/C=C/C=C2\N(CCCCCC(=O)NCCCCNc3c(NCCCOc4cccc(CN5CCCCC5)c4)c(=O)c3=O)c3ccccc3C2(C)C)C(C)(C)c2ccccc21.O=C(O)C(F)(F)F.O=C([O-])C(F)(F)F	269 nM		288 nM	120 nM			Activity [8]: Non-Toxic; Activity [9]: Non-Toxic
C[N+]1=C(/C=C/C=C/C=C2\N(CCCCCC(=O)NCCCCCCNc3c(NCCCOc4cccc(CN5CCCCC5)c4)c(=O)c3=O)c3ccccc3C2(C)C)C(C)(C)c2ccccc21.O=C(O)C(F)(F)F.O=C([O-])C(F)(F)F	21.4 nM	inactive	12.9 nM	15.1 nM	7.73		Activity [12]: Active; Activity [14]: Non-Toxic; Ka [11]: 15000 to 33300 M⁻¹ s⁻¹; Activity [15]: Active; Activity [16]: Active; Activity [17]: Non-Toxic
CC1(C)C(/C=C/C=C/C=C2\N(CCCCCC(=O)NCCCCCNc3c(NCCCOc4cccc(CN5CCCCC5)c4)c(=O)c3=O)c3ccccc3C2(C)C)=[N+](CCCCS(=O)(=O)[O-])c2ccccc21							pKb [18]: 6.89
CC1(C)C(/C=C/C=C/C=C2\N(CCCCCC(=O)NCCCCCCNc3c(NCCCOc4cccc(CN5CCCCC5)c4)c(=O)c3=O)c3ccccc3C2(C)C)=[N+](CCCCS(=O)(=O)[O-])c2ccccc21.O=C(O)C(F)(F)F.O=C(O)C(F)(F)F	77.6 nM		47.9 nM	16.2 nM	6.49	Non-Toxic	Activity [12]: Active; Activity [8]: Non-Toxic; Ka [11]: 15000 to 33300 M⁻¹ s⁻¹; Activity [15]: Active; Activity [16]: Active
CC1(C)C(/C=C/C=C/C=C2\N(CCCCCC(=O)NCCCCCCNc3c(NCCCOc4cccc(CN5CCCCC5)c4)c(=O)c3=O)c3cc(S(=O)(=O)O)ccc3C2(C)C)=[N+](CCCCS(=O)(=O)[O-])c2ccccc21.O=C(O)C(F)(F)F.O=C(O)C(F)(F)F	1320 nM			447 nM			Activity [4]: Non-Toxic; Activity [21]: Active
[3H]CC([3H])C(=O)NCCCCCCNc1c(NCCCOc2cccc(CN3CCCCC3)c2)c(=O)c1=O (centres undefined)							Kd [22]: 31 nM

The next lines start with results.

Ki [1]	Activity [2]	Kd [5]	Kd [7]	pKb [13]	Structure (SMILES)	Activity [10]	further results
17.8 nM		28.2 nM	74.1 nM		Cc1cc(/C=C/C=C/c2ccc(N(C)C)cc2)cc(C)[n+]1CCCCNc1c(NCCCOc2cccc(CN3CCCCC3)c2)c(=O)c1=O.O=C(O)C(F)(F)F.O=C([O-])C(F)(F)F	Non-Toxic	Activity [8]: Non-Toxic; Kd [11]: 87.1 nM
19.5 nM	inactive	14.5 nM		7.21	Cc1cc(/C=C/C=C/c2ccc(N(C)C)cc2)cc(C)[n+]1CCCCCCNc1c(NCCCOc2cccc(CN3CCCCC3)c2)c(=O)c1=O.O=C(O)C(F)(F)F.O=C([O-])C(F)(F)F	Non-Toxic	
17.4 nM	inactive	18.6 nM	89.1 nM	7.85	Cc1cc(/C=C/C=C/c2ccc(N(C)C)cc2)cc(C)[n+]1CCCCCCCNc1c(NCCCOc2cccc(CN3CCCCC3)c2)c(=O)c1=O.O=C(O)C(F)(F)F.O=C([O-])C(F)(F)F	Non-Toxic	Activity [19]: Active; Kd [11]: 64.6 nM; Ka [11]: 71700 M⁻¹ s⁻¹; Activity [15]: Active; Activity [20]: Non-Toxic; Activity [16]: Active
